Results reported in PMC2741613 (Journal of the American Chemical Society, 2009).

Tests used:
He-PTP = target: T1, He-PTP (Homo sapiens, UniProt P35236); experiment: PTP activity assay with pNPP, He-PTP; type: biochemical
T1 sequence (P35236 1-360): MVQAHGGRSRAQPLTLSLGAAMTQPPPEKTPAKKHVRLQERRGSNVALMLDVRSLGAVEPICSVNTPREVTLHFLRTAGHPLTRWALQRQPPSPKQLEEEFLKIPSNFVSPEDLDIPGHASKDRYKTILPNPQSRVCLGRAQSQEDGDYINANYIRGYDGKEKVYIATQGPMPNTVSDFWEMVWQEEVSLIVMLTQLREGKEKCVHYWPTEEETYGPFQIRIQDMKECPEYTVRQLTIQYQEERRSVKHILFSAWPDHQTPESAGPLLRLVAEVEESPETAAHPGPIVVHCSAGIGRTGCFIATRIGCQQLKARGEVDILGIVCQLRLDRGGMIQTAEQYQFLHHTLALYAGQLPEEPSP
Outline: (§1)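 Reactions started by adding enzyme to mixtures with various pNPP and test-compound concentrations. Rates were fitted with an enzyme-kinetics model for Ki.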

[1] = system: pSrc527 in PTP1B−/− mouse embryo fibroblast cells; experiment: Src phosphorylation at Tyr527 in cells; type: cell-based; conditions: treated for two hours, various concentrations
Outline: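 PTP1B−/− mouse embryo fibroblasts at 80% confluence were exposed to test compound for two hours, then lysed and cleared at 15,000 rpm for 10 min. 30 μg total protein run on SDS-PAGE and blotted to PVDF. Probed with anti-pSrc416, anti-pSrc527 and anti-Src antibodies, HRP-conjugated secondaries.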

FAP1 = FAP1 (Homo sapiens, UniProt Q12923); experiment: PTP activity assay with pNPP, FAP1; type: biochemical
Outline: as §1

PTP-Meg2 = target: T2, PTP-Meg2 (Homo sapiens, UniProt P43378); experiment: PTP activity assay with pNPP, PTP-Meg2; type: biochemical
T2 sequence (P43378 1-593): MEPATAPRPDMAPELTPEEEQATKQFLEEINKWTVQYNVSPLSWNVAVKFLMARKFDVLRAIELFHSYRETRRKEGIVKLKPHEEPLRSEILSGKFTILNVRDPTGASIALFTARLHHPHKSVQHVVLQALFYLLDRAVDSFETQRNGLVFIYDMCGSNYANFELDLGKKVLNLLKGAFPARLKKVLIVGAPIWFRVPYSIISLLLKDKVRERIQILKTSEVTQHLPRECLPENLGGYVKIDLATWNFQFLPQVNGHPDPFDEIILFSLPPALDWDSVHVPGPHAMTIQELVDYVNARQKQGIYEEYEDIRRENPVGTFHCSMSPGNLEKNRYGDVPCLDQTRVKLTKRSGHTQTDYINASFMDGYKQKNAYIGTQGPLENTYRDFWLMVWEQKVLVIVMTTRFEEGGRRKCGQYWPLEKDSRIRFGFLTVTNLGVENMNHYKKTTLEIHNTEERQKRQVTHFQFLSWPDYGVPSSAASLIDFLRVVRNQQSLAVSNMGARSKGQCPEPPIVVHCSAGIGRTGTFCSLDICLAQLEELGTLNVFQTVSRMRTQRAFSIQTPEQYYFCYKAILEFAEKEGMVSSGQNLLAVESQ
Outline: as §1

Sequence of FAP1 (Q12923 whole entry, species assumed): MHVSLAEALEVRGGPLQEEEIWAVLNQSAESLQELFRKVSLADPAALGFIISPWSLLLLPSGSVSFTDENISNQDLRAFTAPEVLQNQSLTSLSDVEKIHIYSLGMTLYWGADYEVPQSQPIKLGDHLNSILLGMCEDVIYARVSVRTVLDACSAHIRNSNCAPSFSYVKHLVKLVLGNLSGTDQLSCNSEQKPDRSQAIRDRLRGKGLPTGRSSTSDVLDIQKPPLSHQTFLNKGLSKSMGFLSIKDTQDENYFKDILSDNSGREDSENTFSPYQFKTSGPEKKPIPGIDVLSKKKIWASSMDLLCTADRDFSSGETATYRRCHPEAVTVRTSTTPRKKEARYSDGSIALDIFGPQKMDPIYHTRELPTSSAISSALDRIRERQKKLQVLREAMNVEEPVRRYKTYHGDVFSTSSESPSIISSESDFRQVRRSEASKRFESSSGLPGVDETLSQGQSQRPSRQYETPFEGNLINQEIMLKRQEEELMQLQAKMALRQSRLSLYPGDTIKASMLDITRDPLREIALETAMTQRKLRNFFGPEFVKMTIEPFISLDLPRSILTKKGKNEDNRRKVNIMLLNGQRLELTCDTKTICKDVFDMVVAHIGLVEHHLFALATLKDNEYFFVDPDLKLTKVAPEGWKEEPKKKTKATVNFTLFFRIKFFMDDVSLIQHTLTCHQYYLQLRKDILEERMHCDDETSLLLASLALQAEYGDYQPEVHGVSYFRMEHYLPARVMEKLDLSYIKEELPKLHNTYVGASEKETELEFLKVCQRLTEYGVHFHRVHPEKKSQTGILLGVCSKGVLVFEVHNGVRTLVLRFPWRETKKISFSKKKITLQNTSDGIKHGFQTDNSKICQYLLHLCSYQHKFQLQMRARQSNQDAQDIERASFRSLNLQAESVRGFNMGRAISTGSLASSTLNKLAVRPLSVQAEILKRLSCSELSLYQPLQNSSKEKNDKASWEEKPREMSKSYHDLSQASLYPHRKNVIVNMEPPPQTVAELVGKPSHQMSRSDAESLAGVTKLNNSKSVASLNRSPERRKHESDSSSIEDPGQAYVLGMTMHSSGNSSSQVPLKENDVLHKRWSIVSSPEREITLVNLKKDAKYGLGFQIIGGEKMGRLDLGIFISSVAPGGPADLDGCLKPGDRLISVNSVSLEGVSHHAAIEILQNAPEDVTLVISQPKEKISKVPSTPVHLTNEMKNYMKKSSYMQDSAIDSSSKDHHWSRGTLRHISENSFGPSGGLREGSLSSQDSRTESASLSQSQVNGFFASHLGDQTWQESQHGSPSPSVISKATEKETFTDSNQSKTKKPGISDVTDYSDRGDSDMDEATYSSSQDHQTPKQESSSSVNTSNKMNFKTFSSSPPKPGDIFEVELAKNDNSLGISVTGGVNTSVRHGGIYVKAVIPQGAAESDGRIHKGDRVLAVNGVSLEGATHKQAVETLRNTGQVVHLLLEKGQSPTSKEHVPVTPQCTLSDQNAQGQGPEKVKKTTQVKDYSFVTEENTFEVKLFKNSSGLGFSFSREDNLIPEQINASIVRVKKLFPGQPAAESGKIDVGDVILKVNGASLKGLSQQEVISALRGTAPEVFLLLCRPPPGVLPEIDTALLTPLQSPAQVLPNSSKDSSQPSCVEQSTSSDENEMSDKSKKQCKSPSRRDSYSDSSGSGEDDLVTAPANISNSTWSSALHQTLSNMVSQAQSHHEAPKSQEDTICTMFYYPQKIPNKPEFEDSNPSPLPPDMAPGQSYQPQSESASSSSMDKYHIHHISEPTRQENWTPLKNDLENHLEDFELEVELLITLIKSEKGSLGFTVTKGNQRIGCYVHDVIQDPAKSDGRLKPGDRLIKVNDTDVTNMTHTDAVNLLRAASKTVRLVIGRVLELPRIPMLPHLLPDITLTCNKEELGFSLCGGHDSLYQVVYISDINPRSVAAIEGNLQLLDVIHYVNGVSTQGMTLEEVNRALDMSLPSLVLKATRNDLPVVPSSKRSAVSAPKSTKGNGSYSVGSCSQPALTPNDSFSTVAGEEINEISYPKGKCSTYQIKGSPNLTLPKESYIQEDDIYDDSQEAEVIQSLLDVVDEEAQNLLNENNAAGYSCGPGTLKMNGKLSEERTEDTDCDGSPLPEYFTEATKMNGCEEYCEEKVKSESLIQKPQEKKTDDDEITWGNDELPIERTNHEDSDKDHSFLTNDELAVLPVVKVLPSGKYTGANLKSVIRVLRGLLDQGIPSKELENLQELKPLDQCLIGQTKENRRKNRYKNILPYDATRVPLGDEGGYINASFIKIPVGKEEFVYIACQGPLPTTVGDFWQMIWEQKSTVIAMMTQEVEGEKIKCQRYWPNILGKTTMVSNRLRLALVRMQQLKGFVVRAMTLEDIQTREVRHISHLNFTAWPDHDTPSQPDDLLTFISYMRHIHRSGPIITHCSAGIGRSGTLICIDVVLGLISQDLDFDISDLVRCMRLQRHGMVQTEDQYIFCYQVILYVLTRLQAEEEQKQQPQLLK

In the case of `CCc1ccc(C(=O)NCCCC[C@H](NC(=O)[C@H](Cc2ccc(C(F)(F)P(=O)(O)O)cc2)NC(=O)[C@H](Cc2ccccc2)NC(=O)CO[C@H]2C[C@@H](C)CC[C@@H]2C(C)C)C(N)=O)cc1` [Compound 8], the Ki (He-PTP) is reported as > 1 µM, the “effect on pSrc527 phosphorylation” value [1] is reported as “no significant change” and the Ki (FAP1) is reported as > 1 µM. For the same compound, the Ki (PTP-Meg2) was > 1 µM.
